{
  "source": "ChEMBL document CHEMBL4689842",
  "about": "“EUbOPEN Chemogenomics Library wave 1” (2021)",
  "system": "Fibroblast",
  "experiment": "Multiplex assay against human fibroblast",
  "type": "toxicity, cell-based",
  "conditions": "1 µM, compound concentration 1 uM",
  "method_in_brief": "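Live cells were stained at seeding with Hoechst33342, BioTracker Green Microtubule Cytoskeleton Dye, MitoTracker Red and Annexin V Alexa Fluor 680. Following compound addition, they were imaged on a CQ1 microscope at 37°C and 5% CO2 and gated by CellPathfinder machine learning into Hoechst high-intensity objects or normal cells, with normal cells split into healthy, pyknosed or fragmented nuclei and pyknosed cells into mitotic or apoptotic. Tubulin, mitochondrial-mass and membrane-permeability phenotypes are per cents of healthy-nucleus cells.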",
  "note": "Several values for one entry are separate records, joined by “and”; a condition that tells them apart may be missing. Equal entries are not always repeated.",
  "data": [
    {"molecule": "CN([C@@H](Cc1ccc(OS(=O)(=O)c2cccc3cnccc23)cc1)C(=O)N1CCN(c2ccccc2)CC1)S(=O)(=O)c1cccc2cnccc12", "values": [
      {"measurement": "Population Apoptotic (%)", "setting": "12 h, replicate 1", "value": "54% and 75%"},
      {"measurement": "Population Fragmented Nuclei (%)", "setting": "12 h, replicate 1", "value": 29, "unit": "%"},
      {"measurement": "Population Healthy Nuclei (%)", "setting": "12 h, replicate 1", "value": "56% and 53%"},
      {"measurement": "Population Hoechst High Intensity Objects (%)", "setting": "12 h, replicate 1", "value": "8% and 14%"},
      {"measurement": "Population Membrane Permeable-Phenotype (%)", "setting": "12 h, replicate 1", "value": 45, "unit": "%"},
      {"measurement": "Population Mitotic Cells (%)", "setting": "12 h, replicate 1", "value": "45% and 25%"},
      {"measurement": "Population Normal (%)", "setting": "12 h, replicate 1", "value": "91% and 85%"},
      {"measurement": "Population Pyknosed Nuclei (%)", "setting": "12 h, replicate 1", "value": "13% and 17%"},
      {"measurement": "Population Tubulin-Different-Phenotype (%)", "setting": "12 h, replicate 1", "value": "57% and 69%"},
      {"measurement": "Total Cell Count", "setting": "12 h, replicate 1", "value": "348 and 189"},
      {"measurement": "Population Apoptotic (%)", "setting": "12 h, replicate 2", "value": "50% and 80%"},
      {"measurement": "Population Fragmented Nuclei (%)", "setting": "12 h, replicate 2", "value": "53% and 70%"},
      {"measurement": "Population Healthy Nuclei (%)", "setting": "12 h, replicate 2", "value": "39% and 14%"},
      {"measurement": "Population Hoechst High Intensity Objects (%)", "setting": "12 h, replicate 2", "value": "30% and 41%"},
      {"measurement": "Population Mitochondria Different-Phenotype (%)", "setting": "12 h, replicate 2", "value": "39% and 60%"},
      {"measurement": "Population Mitotic Cells (%)", "setting": "12 h, replicate 2", "value": "50% and 20%"},
      {"measurement": "Population Normal (%)", "setting": "12 h, replicate 2", "value": "69% and 58%"},
      {"measurement": "Population Pyknosed Nuclei (%)", "setting": "12 h, replicate 2", "value": "6% and 14%"},
      {"measurement": "Population Tubulin-Different-Phenotype (%)", "setting": "12 h, replicate 2", "value": "82% and 80%"},
      {"measurement": "Total Cell Count", "setting": "12 h, replicate 2", "value": "84 and 58"},
      {"measurement": "Population Apoptotic (%)", "setting": "24 h, replicate 1", "value": "66% and 59%"},
      {"measurement": "Population Fragmented Nuclei (%)", "setting": "24 h, replicate 1", "value": "23% and 30%"},
      {"measurement": "Population Healthy Nuclei (%)", "setting": "24 h, replicate 1", "value": "61% and 59%"},
      {"measurement": "Population Hoechst High Intensity Objects (%)", "setting": "24 h, replicate 1", "value": "15% and 13%"},
      {"measurement": "Population Membrane Permeable-Phenotype (%)", "setting": "24 h, replicate 1", "value": "30% and 21%"},
      {"measurement": "Population Mitotic Cells (%)", "setting": "24 h, replicate 1", "value": "33% and 40%"},
      {"measurement": "Population Normal (%)", "setting": "24 h, replicate 1", "value": "84% and 86%"},
      {"measurement": "Population Pyknosed Nuclei (%)", "setting": "24 h, replicate 1", "value": "15% and 10%"},
      {"measurement": "Population Tubulin-Different-Phenotype (%)", "setting": "24 h, replicate 1", "value": "70% and 47%"},
      {"measurement": "Total Cell Count", "setting": "24 h, replicate 1", "value": "184 and 365"},
      {"measurement": "Population Fragmented Nuclei (%)", "setting": "24 h, replicate 2", "value": "76% and 52%"},
      {"measurement": "Population Healthy Nuclei (%)", "setting": "24 h, replicate 2", "value": "14% and 38%"},
      {"measurement": "Population Hoechst High Intensity Objects (%)", "setting": "24 h, replicate 2", "value": "33% and 25%"},
      {"measurement": "Population Membrane Permeable-Phenotype (%)", "setting": "24 h, replicate 2", "value": "40% and 25%"},
      {"measurement": "Population Mitochondria Different-Phenotype (%)", "setting": "24 h, replicate 2", "value": "40% and 33%"},
      {"measurement": "Population Normal (%)", "setting": "24 h, replicate 2", "value": "66% and 74%"},
      {"measurement": "Population Pyknosed Nuclei (%)", "setting": "24 h, replicate 2", "value": "8% and 9%"},
      {"measurement": "Population Tubulin-Different-Phenotype (%)", "setting": "24 h, replicate 2", "value": "60% and 91%"},
      {"measurement": "Total Cell Count", "setting": "24 h, replicate 2", "value": "51 and 85"}
    ]}
  ]
}
